From ChEMBL document CHEMBL1134344, “Crystal structure of human cyclin-dependent kinase 2 in complex with the adenine-derived inhibitor H717” (J Med Chem, 2001) come the findings set out here.

The IC50 is the midpoint of a concentration-inhibition curve.

Assay [1] concerns the target Cyclin-dependent kinase 1/cyclin B (Homo sapiens, UniProt P06493). Nature of the assay: Inhibition of human cyclic dependent kinase 1 (CDK1)/cyclin B. It is filed as protein-complex assay.
The subject of a further assay is A549. The assay is described as follows: Inhibition of A549 human lung tumor cell proliferation. It is filed as functional, cell-based. The method in brief:
(§1)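 Tumor cells harvested with trypsin-EDTA, trypan-blue-excluding cells counted, plated and left overnight at 37 °C; drug diluted in culture medium and added for 72 h (three days). Medium then removed, plates frozen at -80 °C ≥30 min, thawed, and CyQUANT-GR in lysis buffer added for 3-5 min at room temperature.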

The next assay concerns HCT-15. The assay is described as follows: Inhibition of HCT-15 human colon tumor cell proliferation. It is filed as functional, cell-based. The method in brief: as §1
For a further assay, the system named is HT-29. The assay is described as follows: Inhibition of HT-29 human colon tumor cell proliferation. The class given is functional, cell-based. The method in brief:
as §1

A further assay has as its system MDA-MB-231. Nature of the assay: Inhibition of MDA-MB-231 human breast tumor cell proliferation. The class given is functional, cell-based. The gist of the method:
as §1

In a further assay the test system is DU-145. The assay is described as follows: Inhibition of DU-145 human prostate tumor cell proliferation. The class given is functional, cell-based. The gist of the method:
as §1

The subject of the next assay is MCF7. The assay is described as follows: Inhibition of MCF-7 human breast tumor cell proliferation. The class given is functional, cell-based. The gist of the method:
as §1

Assay [2] has as its target Cyclin-dependent kinase 2/cyclin E (Homo sapiens, UniProt P24941). The assay is described as follows: Inhibition of cyclic dependent kinase 2 (CDK2)/cyclin E. It is filed as protein-complex assay.
The next assay concerns DMS-114. Nature of the assay: Inhibition of DMS114 human lung tumor cell proliferation. It is filed as functional, cell-based. The method in brief: as §1
In another assay the test system is PC-3. Nature of the assay: Inhibition of PC-3 human prostate tumor cell proliferation. The class given is functional, cell-based. The gist of the method: as §1
Assay [3] addresses Cyclin-dependent kinase 4/cyclin D1 (Homo sapiens, UniProt P11802). Nature of the assay: Inhibition of cyclic dependent kinase 4 (CDK4)/cyclin D1. It is filed as protein-complex assay. The method in brief:
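Human CDK4 and cyclin D1 coexpressed in Sf9 cells (baculovirus, MOI 0.1 each, 72 h); 0.1 ng enzyme from clarified lysate. Substrate GST-Rb (0.5 µg) on glutathione-Sepharose beads. ATP 10 µM plus [γ33P]ATP; 30 min at 30 °C. Filtration, TNEN washes, scintillation counting; IC50 from increasing drug concentrations.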

Sequence of Cyclin-dependent kinase 4/cyclin D1 (P11802 whole entry): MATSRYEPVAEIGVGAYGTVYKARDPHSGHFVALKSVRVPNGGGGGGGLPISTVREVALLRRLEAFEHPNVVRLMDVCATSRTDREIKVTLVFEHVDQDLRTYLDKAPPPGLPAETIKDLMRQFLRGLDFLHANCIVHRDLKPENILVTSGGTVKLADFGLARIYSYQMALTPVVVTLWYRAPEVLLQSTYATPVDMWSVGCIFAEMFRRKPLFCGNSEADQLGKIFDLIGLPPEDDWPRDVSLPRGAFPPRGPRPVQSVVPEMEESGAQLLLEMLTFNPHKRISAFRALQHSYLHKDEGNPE
Sequence of Cyclin-dependent kinase 4/cyclin D1 (P24385 whole entry, further chain): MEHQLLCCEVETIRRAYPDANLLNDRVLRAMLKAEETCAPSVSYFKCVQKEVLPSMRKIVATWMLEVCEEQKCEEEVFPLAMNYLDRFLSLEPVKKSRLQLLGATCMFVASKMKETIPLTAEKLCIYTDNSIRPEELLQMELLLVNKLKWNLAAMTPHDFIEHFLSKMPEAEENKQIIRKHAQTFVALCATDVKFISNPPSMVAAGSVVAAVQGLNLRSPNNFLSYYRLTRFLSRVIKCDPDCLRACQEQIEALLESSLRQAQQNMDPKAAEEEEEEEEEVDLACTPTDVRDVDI

Regarding `N[C@H]1CC[C@H](Nc2nc(NCc3ccccc3)c3ncn(C4CCCC4)c3n2)CC1`, the half-maximal inhibitory concentration (IC50) in assay [1] is 0.052 µM. That is a double-digit nanomolar value.

For `C[C@H](Nc1nc(N[C@H]2CC[C@H](N)CC2)nc2c1ncn2C1CCCC1)c1ccccc1`, the IC50 in assay [1] was 2 µM; in the assay with A549 it was 6.1 µM; in the assay with HCT-15, 8.6 µM; in the assay with HT-29 it was 5.7 µM; in the assay with MDA-MB-231 it was 5.2 µM; in the assay with DU-145, 5.6 µM. For the same molecule, the IC50 in the assay on MCF7 was 3.3 µM; in assay [2] it was 0.72 µM; in the assay on DMS-114, 6.6 µM; in the assay with PC-3, 3.9 µM; in assay [3], 8.8 µM.

Turning to `N[C@H]1CC[C@H](Nc2nc(NCC3CC3)c3ncn(C4CCCC4)c3n2)CC1`, the IC50 in [1] was determined as 0.07 µM; in the assay on A549, 1.6 µM; in the assay with HCT-15, 3.3 µM; with HT-29, 2 µM; in the assay on MDA-MB-231, 1.7 µM; with DU-145, 1.3 µM. Moreover, the concentration for half-maximal inhibition (IC50) in the assay with MCF7 worked out at 1.3 µM; in [2], 0.024 µM; in the assay on DMS-114 it was 1.4 µM; in the assay on PC-3 it was 0.6 µM; in [3] it was 0.78 µM.

Consider `N[C@H]1CC[C@H](Nc2nc(NCc3cccc(I)c3)c3ncn(C4CCCC4)c3n2)CC1`, for which the IC50 in assay [1] came out at 0.226 µM; in the assay with A549, 1 µM; with HCT-15 it was 2.1 µM; in the assay with HT-29 it was 1.2 µM; with MDA-MB-231, 1 µM; in the assay on DU-145 it was 1.6 µM. Further, the IC50 with MCF7 turned out to be 0.6 µM; in [2], 0.05 µM; with DMS-114, 1 µM; in the assay on PC-3, 1.4 µM; in assay [3], 2 µM.
